Results published in ChEMBL document CHEMBL1137371, “Pyrazolidine-3,5-diones and 5-hydroxy-1H-pyrazol-3(2H)-ones, inhibitors of UDP-N-acetylenolpyruvyl glucosamine reductase” (J Med Chem, 2006).
≈ marks a conversion by molar mass, not a printed value. Calls of active or inactive are those of the source. The calls are words filed in the database; no cut-off is given here.

Assays:
Streptococcus pneumoniae [1] = test: Antibacterial activity against penicillin resistant Streptococcus pneumoniae GC 1894 by microbroth dilution method; format: functional
[2] = molecular target: T1, UDP-N-acetylenolpyruvoylglucosamine reductase (Escherichia coli K-12, UniProt P08373); test: Inhibition of MurB activity
T1 sequence (P08373 whole entry): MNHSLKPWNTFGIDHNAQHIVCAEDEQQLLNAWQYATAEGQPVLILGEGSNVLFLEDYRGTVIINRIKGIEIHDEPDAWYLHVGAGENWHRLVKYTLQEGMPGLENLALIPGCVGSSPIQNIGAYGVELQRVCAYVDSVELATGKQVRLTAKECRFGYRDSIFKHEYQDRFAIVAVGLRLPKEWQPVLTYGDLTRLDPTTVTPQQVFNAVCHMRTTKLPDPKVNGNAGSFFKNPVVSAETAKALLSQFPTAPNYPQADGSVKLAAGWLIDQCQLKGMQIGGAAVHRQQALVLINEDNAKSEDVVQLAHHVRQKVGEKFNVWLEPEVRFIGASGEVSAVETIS
In short: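 Recombinant E. coli MurB was expressed in BL21(λDE3) and purified. Enzyme (20 nM) was preincubated 20 min with inhibitor at 1.6, 3.2, 6.4, 12.8, 25 and 50 µM. Reaction in 50 mM Tris-HCl pH 8.0 with 10 mM KCl, 50 µM enolpyruvyl UDP-GlcNAc and 100 µM NADPH. NADPH oxidation followed as A340 decrease over 5 min. IC50 from sigmoid Hill fit, mean of three runs.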

Candida albicans = test: Antibacterial activity against Candida albicans by micro-broth dilution method; format: functional, organism-based
In short: (§1)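 Broth microdilution in Mueller-Hinton II medium per NCCLS recommendations. Inoculum 5 × 10⁵ cfu/mL, compound range 0.06-128 µg/mL. MIC read after 18 h at 35 °C in ambient air.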

[3] = system: Staphylococcus epidermidis; test: Inhibition of soluble peptidoglycan biosynthesis in Staphylococcus epidermidis; format: functional, organism-based
In short: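 S. epidermidis was grown in BHI to OD600 0.6, washed and concentrated tenfold in cell-wall-enriched medium. Cells incubated with 50 µg/mL chloramphenicol, 100 µg/mL penicillin G, [¹⁴C]-GlcNAc (2.9 µM/40 nCi) and compound at 0-25 µg/mL, 1 h, 37 °C, shaking. Supernatant precipitated with 5% TCA/0.4% BSA, 30 min at 4 °C, then filtered and scintillation counted.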

Escherichia coli = test: Antibacterial activity against Escherichia coli GC 4560 (imp) by micro-broth dilution method; format: functional; in short: as §1
Staphylococcus aureus = test: Antibacterial activity against methicillin resistant Staphylococcus aureus GC 1131 by micro-broth dilution method; format: functional
Streptococcus pneumoniae [4] = test: Antibacterial activity against Streptococcus pneumoniae in presence of 4% bovine serum albumin; format: functional
Enterococcus faecalis = test: Antibacterial activity against vancomycin resistant Enterococcus faecalis GC 2242 by microbroth dilution method; format: functional
[5] = Streptococcus pneumoniae, GC 1894, read-out: MIC
[6] = Escherichia coli, GC 4560, read-out: MIC
[7] = Staphylococcus aureus, GC 1131, read-out: MIC
[8] = Enterococcus faecalis, GC 2242, read-out: MIC

SMILES	MIC (Streptococcus pneumoniae [1]; [5]) [µg/mL]	IC50 [2] [µM]	Activity (Candida albicans)	IC50 [3] [µM]	MIC (Escherichia coli; [6]) [µg/mL]	MIC (Staphylococcus aureus; [7]) [µg/mL]	MIC (Streptococcus pneumoniae [4]) [µg/mL]	MIC (Enterococcus faecalis; [8]) [µg/mL]	MIC (Escherichia coli) [µg/mL]	MIC (Streptococcus pneumoniae [1]) [µg/mL]	MIC (Enterococcus faecalis) [µg/mL]	MIC (Staphylococcus aureus) [µg/mL]
O=C(Nc1ccc(C(F)(F)F)cc1)c1c(O)n(-c2cccc(Cl)c2)n(-c2cccc(Cl)c2)c1=O	< 0.12	8.7	inactive	2.2	64 (≈ 126 µM)	0.5 (≈ 0.984 µM)	> 128	< 0.12	–	–	–	–
O=C(Nc1ccc(Cl)cc1)c1c(O)n(-c2ccccc2)n(-c2ccccc2)c1=O	0.5 (≈ 1.23 µM)	54	inactive	–	> 128	32 (≈ 78.8 µM)	> 128	1 (≈ 2.46 µM)	–	–	–	–
O=C(c1ccc(OC(F)(F)F)cc1)c1c(O)n(-c2ccc(Cl)cc2)n(-c2ccc(Cl)cc2)c1=O	0.79 (≈ 1.55 µM)	5.4	inactive	2	25.4 (≈ 49.9 µM)	12.7 (≈ 24.9 µM)	> 128	0.79 (≈ 1.55 µM)	–	–	–	–
O=C(c1ccc(-c2ccccc2)cc1)c1c(O)n(-c2ccc(Cl)cc2)n(-c2ccc(Cl)cc2)c1=O	0.3 (≈ 0.598 µM)	6.1	inactive	4.9	> 100	3.1 (≈ 6.18 µM)	> 128	0.39 (≈ 0.778 µM)	–	–	–	–
O=C1CC(=O)N(c2ccccc2)N1c1ccccc1	–	> 100	–	–	–	–	–	–	–	–	–	–
O=C(Nc1ccc(Br)cc1)c1c(O)n(-c2ccccc2)n(-c2ccccc2)c1=O	1 (≈ 2.22 µM)	42	inactive	–	> 128	16 (≈ 35.5 µM)	> 128	1 (≈ 2.22 µM)	–	–	–	–
O=C1CC(=O)N(c2ccc(F)cc2)N1c1ccc(F)cc1	64 (≈ 222 µM)	> 87	–	–	64 (≈ 222 µM)	128 (≈ 444 µM)	–	128 (≈ 444 µM)	–	–	–	–
O=C(Nc1ccc(C(F)(F)F)cc1)c1c(O)n(-c2ccc(Cl)cc2)n(-c2ccc(Cl)cc2)c1=O	–	5.9	inactive	8.3	–	–	–	–	16 (≈ 31.5 µM)	–	–	–
O=C1CC(=O)N(c2ccc(Cl)c(Cl)c2)N1c1ccc(Cl)c(Cl)c1	4 (≈ 10.3 µM)	25.1	–	41	32 (≈ 82 µM)	8 (≈ 20.5 µM)	–	8 (≈ 20.5 µM)	–	–	–	–
COc1ccc(NC(=O)c2c(O)n(-c3ccc(Cl)cc3)n(-c3ccc(Cl)cc3)c2=O)cc1	–	16	inactive	–	–	–	–	–	>128	–	–	–
COc1ccc(CC(=O)c2c(O)n(-c3ccc(Cl)cc3)n(-c3ccc(Cl)cc3)c2=O)cc1	0.73 (≈ 1.56 µM)	40	inactive	–	> 94	11.7 (≈ 24.9 µM)	> 128	1.4 (≈ 2.98 µM)	–	–	–	–
O=C1CC(=O)N(c2ccc(Cl)cc2)N1c1ccc(Cl)cc1	8 (≈ 24.9 µM)	71.6	–	–	16 (≈ 49.8 µM)	8 (≈ 24.9 µM)	–	8 (≈ 24.9 µM)	–	–	–	–
CCCCOc1ccc(C(=O)c2c(O)n(-c3ccc(Cl)cc3)n(-c3ccc(Cl)cc3)c2=O)cc1	0.39 (≈ 0.784 µM)	4.5	inactive	7.3	> 100	1.6 (≈ 3.22 µM)	> 128	0.39 (≈ 0.784 µM)	–	–	–	–
O=C(Nc1ccccc1)c1c(O)n(-c2ccccc2)n(-c2ccccc2)c1=O	16 (≈ 43.1 µM)	54	inactive	–	> 128	64 (≈ 172 µM)	> 128	8 (≈ 21.5 µM)	–	–	–	–
O=C(c1ccc(C(F)(F)F)cc1)c1c(O)n(-c2ccc(Cl)cc2)n(-c2ccc(Cl)cc2)c1=O	–	15	inactive	–	16 (≈ 32.4 µM)	8 (≈ 16.2 µM)	> 128	–	–	0.5 (≈ 1.01 µM)	2 (≈ 4.05 µM)	–
O=C(Nc1ccc(Cl)c(Cl)c1)c1c(O)n(-c2ccc(Cl)c(Cl)c2)n(-c2ccc(Cl)c(Cl)c2)c1=O	0.5 (≈ 0.865 µM)	4.8	inactive	–	> 128	64 (≈ 111 µM)	> 128	0.5 (≈ 0.865 µM)	–	–	–	–
COc1ccc(C(=O)c2c(O)n(-c3ccc(Cl)cc3)n(-c3ccc(Cl)cc3)c2=O)cc1	–	10	inactive	–	–	11.3 (≈ 24.8 µM)	> 128	–	23 (≈ 50.5 µM)	2.8 (≈ 6.15 µM)	5.7 (≈ 12.5 µM)	–
O=C1C(=C(O)c2ccc(Cl)c(Cl)c2)C(=O)N(c2ccc(Cl)cc2)N1c1ccc(Cl)cc1	0.39 (≈ 0.789 µM)	13	inactive	–	49 (≈ 99.2 µM)	6.2 (≈ 12.5 µM)	> 128	0.77 (≈ 1.56 µM)	–	–	–	–
O=C(Nc1ccc(Cl)cc1)c1c(O)n(-c2cccc(Cl)c2)n(-c2cccc(Cl)c2)c1=O	< 0.12	8.6	inactive	3	> 128	0.5 (≈ 1.05 µM)	> 128	0.25 (≈ 0.527 µM)	–	–	–	–
O=C(Nc1ccc(Cl)cc1)c1c(O)n(-c2ccc(Cl)cc2)n(-c2ccc(Cl)cc2)c1=O	–	13.7	inactive	42.2	–	–	–	–	2 (≈ 4.21 µM)	–	–	–
O=C(c1cccs1)c1c(O)n(-c2ccc(Cl)cc2)n(-c2ccc(Cl)cc2)c1=O	0.67 (≈ 1.55 µM)	5.8	inactive	1	21.6 (≈ 50.1 µM)	5.4 (≈ 12.5 µM)	> 128	1.3 (≈ 3.01 µM)	–	–	–	–
O=C(c1ccc(Cl)cc1)c1c(O)n(-c2ccc(Cl)cc2)n(-c2ccc(Cl)cc2)c1=O	–	11	inactive	–	–	–	> 128	–	23 (≈ 50 µM)	0.72 (≈ 1.57 µM)	1.4 (≈ 3.05 µM)	5.7 (≈ 12.4 µM)
O=C1CC(=O)N(c2cccc(Cl)c2)N1c1cccc(Cl)c1	8 (≈ 24.9 µM)	68.5	–	56	200 (≈ 623 µM)	16 (≈ 49.8 µM)	–	16 (≈ 49.8 µM)	–	–	–	–
Cc1ccc(NC(=O)c2c(O)n(-c3ccc(Cl)c(Cl)c3)n(-c3ccc(Cl)c(Cl)c3)c2=O)cc1	< 0.12	4.8	inactive	4	> 128	16 (≈ 30.6 µM)	> 128	0.25 (≈ 0.478 µM)	–	–	–	–
